Only some compounds are listed: those with a hit (about 2.1% of all), similar ones and a draw of the others.
Shn3 inh set2: Schnurri-3 reporter inhibition in Clone20 osteoblasts. Clone20 osteoblast Shn3 3'UTR firefly luciferase, 24 h. inhibition, % at 12.5 µM. 0.52% of 360,000 active. AID 588674;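 active means mean inhibition of at least 75% with every replicate also reaching 75%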;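 further: 0% = median of neutral control wells and 100% = pilot-screen positive control compound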
EBV LMP1 NFkB: Epstein-Barr LMP1 NF-kappaB reporter inhibition | inhibition, % at 12.5 µM | 0.69% of 350,000 active | LMP1-induced NF-kappaB luciferase reporter cells, luminescence; in the data active means inhibition above about 41%;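 further: 0% = neutral control wells and 100% = reference inhibitor control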
PAX8 inh HTS: lowers PAX8-driven luciferase in RMG-I cells. RMG-I TPO-luciferase reporter, SteadyGlo, 24 h. inhibition, % at 12.6 µM. 1.2% of 360,000 active;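 active means mean replicate inhibition at least 60% with every replicate also reaching 60%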;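 further: luciferase light reporting Pax8 driven TPO promoter activity; plate controls were median of neutral control wells for no effect and mitoxantrone controls for full effect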
FN deposition inh: fibronectin deposition inhibition. AH1F fibroblasts, Alexa488-fibronectin deposition fluorescence, overnight. inhibition, % at 12.6 µM. 0.086% of 350,000 active. AID 743247;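 active means mean inhibition across replicates of 30% or more, regardless of how many single replicates reach that level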;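 further: positive control wells lacked labelled fibronectin entirely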
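Material: AH1F fibroblast monolayer depositing Alexa488-labelled fibronectin into matrix | Input: 10000 AH1F cells/well | Medium: DMEM plus 2% serum, read in PBS | Reagent: Alexa488-fibronectin, 24 nM final in well | Compound dosing: One dose per compound, pinned | Schedule: 1 h adhesion, overnight exposure | Measured by: Fluorescence at 485 nm excitation, 525 nm emission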
EWS-Fli inh: blocks EWS/Fli oncoprotein-driven transcription | AID 651661 | inhibition, % at 12.6 µM | 0.67% of 350,000 active | A673 NR0B1-luciferase reporter, viability-normalised;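 active means mean inhibition of at least 50% after viability correction, with every replicate also passing that limit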;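 further: firefly luciferase signal divided by Alamar Blue viability fluorescence both relative to DMSO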
aSyn 5UTR inh: MLPCN primary screen, SNCA 5' untranslated region; alpha-synuclein 5'UTR reporter, inhibitor activity; inhibition, % (tested at 7.5 µM); 0.82% of 300,000 active; AID 1813; in the data active means inhibition above about 60%;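 further: H4 neuroglioblastoma cells stably carrying SNCA 5'UTR luciferase fusion; 0% = DMSO wells and 100% = positive control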
Starred values were filed as active, the others as inactive; u = inconclusive; x = no result given.

SMILES | Shn3 inh set2 | EBV LMP1 NFkB | PAX8 inh HTS | FN deposition inh | EWS-Fli inh | aSyn 5UTR inh
COc1ccc2c3c(n(C)c2c1)[C@H](CO)N(C)CC31CN(S(=O)(=O)c2cn(C)cn2)C1 | x | x | x | x | -8 | x
COc1ccccc1N(C)S(=O)(=O)c1ccc(C(=O)Nc2ccc(N3CCOCC3)cc2)cc1 | 17 | 7 | 1 | -2 | 12 | -7
Cc1nc2ccccc2n1-c1nc(-c2ccco2)cc(C(F)(F)F)n1 | -1 | -90 | x | -5 | x | 90*
O=C(C[C@H]1CC[C@@H]2[C@H](COC[C@@H](O)CN2C(=O)Nc2ccc(C(F)(F)F)cc2)O1)NCC1CC1 | x | x | 11 | 4 | -12 | x
CCN(CC)CCN1C(=O)c2ccccc2NC1c1cc(OC)c(OC)c(OC)c1 (stereo unspecified) | 13 | 1 | x | x | 4 | -6
COc1ccc(C(=O)NCCN(C)C)c2nc3ccccc3cc12 | 93* | 36 | -11 | -3 | 45 | x
Cc1cccc(N2CCN(C(=O)c3cccc(N4CCCC4=O)c3)C(C)C2)c1 (stereo unspecified) | 8 | 7 | 27 | 6 | 60* | 36
O=C(C[C@@H]1C=C[C@@H](NC(=O)C2CC2)[C@@H](CO)O1)NCc1ccncc1 | x | x | -2 | 19 | -5 | x
C[C@@H]1CCCCO[C@@H](CN(C)C(=O)Nc2ccc3c(c2)OCO3)[C@H](C)CN([C@H](C)CO)C(=O)c2cc(NS(=O)(=O)c3ccc(F)cc3)ccc2O1 | x | x | 16 | 2 | 8 | x
CC1(C)N=C(N)N=C(N)N1c1cccc(CN)c1 | 5 | -5 | -4 | 9 | 0 | -1
CCCNC(=O)C[C@@H]1C[C@H]2c3cc(NC(=O)Nc4ccccc4)ccc3O[C@H]2[C@@H](CO)O1 | x | x | 11 | -2 | 3 | x
COc1cccc(-c2ccc3c(c2)[C@H]2[C@H](CCN2S(=O)(=O)c2ccc(F)cc2)[C@@H](CO)N3C)c1 | x | x | 67* | -1 | 11 | x
Cc1ccccc1S(=O)(=O)N(C)C[C@@H]1OCc2ccccc2-c2ccccc2C(=O)N([C@@H](C)CO)C[C@@H]1C | x | x | 0 | -10 | 1 | x
O=[N+]([O-])c1c(Nc2ccccc2O)cc(Cl)c2nonc12 | 97* | 79* | 91* | -11 | 66* | 12
COc1cc(SC)ccc1C(=O)Nc1nc2ccccc2[nH]1 | 96* | 96* | 114* | -5 | 94* | 131*
COc1ccc(OC)c(C2=CC(=O)C[C@H](c3ccc4c(c3)OCO4)C2)c1 | -11 | 5 | -7 | -1 | 66* | x
CC(C)CC#Cc1ccc2c(c1)O[C@H](CN(C)Cc1ccncc1)[C@@H](C)CN([C@@H](C)CO)S2(=O)=O | x | x | 73* | x | 36 | x
O=C(Cc1ccccn1)N[C@H]1CC[C@H](CCn2cc(-c3ccccc3)nn2)O[C@H]1CO | x | x | 2 | x | 1 | x
CCc1noc(C)c1C(=O)N(C)CC(=O)Nc1cccc(OC)c1 | -10 | 68* | -16 | -10 | -3 | x
O=[N+]([O-])c1nn(-c2ccccc2)n(O)c1=NCCc1ccccc1 | -31 | -13 | x | x | x | -50
COC(=O)C[C@@H]1C[C@H]2c3cc(NC(=O)Nc4ccccc4)ccc3O[C@H]2[C@@H](CO)O1 | x | x | -15 | x | 2 | x
CC(=O)N(C)C[C@H]1Oc2ncc(-c3ccccc3C)cc2C(=O)N([C@@H](C)CO)C[C@H]1C | x | x | x | 2 | -5 | x
C=C1C(=O)C=C2CN(C(=O)c3ccccc3)[C@@](Cc3ccc(F)cc3)(C(=O)OC)[C@@H]12 | 95* | 94* | x | x | x | u
Cc1ccc(S(=O)(=O)Nc2ccc3c(c2)C(=O)N([C@H](C)CO)C[C@@H](C)[C@H](CN(C)CC2CC2)OCCCC[C@@H](C)O3)cc1 | x | x | 10 | 6 | 1 | x
C[C@H](CO)N1C[C@H](C)[C@@H](CN(C)Cc2ccc(-c3ccccc3)cc2)Oc2ccc(NS(=O)(=O)c3ccc(F)cc3)cc2CC1=O | x | x | 76* | x | 12 | x
SMILES | Shn3 inh set2 | EBV LMP1 NFkB | PAX8 inh HTS | FN deposition inh | EWS-Fli inh | aSyn 5UTR inh
O=C1C2C3C=CC(C3)C2C(=O)N1c1cccc(-c2nc3ccccc3o2)c1 (stereo unspecified) | -26 | 3 | x | x | x | -17
CC(C)N(CC(=O)Nc1ccc(Cl)cc1C(F)(F)F)C(=O)CCl | -95 | -21 | 92* | -3 | 34 | -19
CC(C)CN(C(=O)CN1CCCCCC1)c1c(N)n(CC(C)C)c(=O)[nH]c1=O | -26 | 2 | 19 | 4 | -10 | 8
Cc1ccc(/C=C/C(=O)N2CCN(c3cccc(C(F)(F)F)c3)CC2)cc1 | -12 | 7 | 89* | -9 | 2 | -19
CN(C)c1ccc(/C=C/c2ccc3ccccc3n2)cc1 | 88* | 76* | x | x | x | 89*
O=C(c1cnccn1)N1CC(=O)N2[C@H](CO)[C@@H](c3ccc(C4=CCCCC4)cc3)[C@@H]2C1 | x | x | -21 | x | 0 | x
C[C@H]1CN([C@@H](C)CO)C(=O)c2cccc(NC(=O)Nc3ccccc3)c2O[C@H]1CN(C)C(=O)Nc1ccc(C(F)(F)F)cc1 | x | x | x | x | -12 | x
Cc1ccc(NC2=C/C(=N\S(=O)(=O)c3cccs3)c3ccccc3C2=O)c(C)c1 | 98* | 95* | x | x | x | 118*
Cc1ccc(C(=O)Nc2nc3ccccc3[nH]2)cc1 | 32 | 63* | 81* | 5 | 78* | 68*
C[C@H]1CN([C@@H](C)CO)C(=O)Cc2cc(NS(C)(=O)=O)ccc2O[C@@H]1CN(C)Cc1ccc(C(=O)O)cc1 | x | x | -5 | x | 2 | x
Cc1cc(C)n2nc(CC(=O)NC3CCCCCC3)nc2n1 | 0 | 64* | x | -1 | x | 27
CC(C)(C)C(=O)NC(=S)NNC(=O)c1ccncc1 | 4 | 5 | 0 | -5 | -15 | -11
CCCc1c(C(=O)Nc2ccc(C(F)(F)F)cc2)cnn1-c1ccccc1 | 8 | 62* | 39 | 5 | 0 | 12
COc1cccc(NC(=O)N2C[C@H](O)COC[C@@H]3O[C@H](CC(=O)NC4CCCC4)CC[C@H]32)c1 | x | x | 6 | 2 | -9 | x
C[C@@H]1CN([C@@H](C)CO)C(=O)c2c(c3ccccc3n2C)-c2ccccc2CO[C@@H]1CN(C)S(=O)(=O)c1cccc(F)c1 | x | x | -55 | 14 | -1 | x
Cn1nc(C(C)(C)C)cc1C(=O)N1CCCCC1c1cc(C(=O)Nc2cccc3c2CCCC3)no1 (stereo unspecified) | 81* | x | -3 | -2 | -21 | x
CCCCCCCCCCCCCCCC[n+]1cccc2ccccc21 | 92* | 30 | 109* | x | 89* | x
